# Test system: Fibroblast
# Experiment: Multiplex assay against human fibroblast
# Assay type: toxicity, cell-based
# Outline: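 At seeding, live cells were stained with Hoechst33342, BioTracker Green Microtubule Cytoskeleton Dye, MitoTracker Red and Annexin V Alexa Fluor 680. After compound addition they were imaged on a CQ1 microscope at 37°C and 5% CO2, and CellPathfinder machine-learning gating sorted them into Hoechst high-intensity objects or normal cells, with normal cells further split into healthy, pyknosed or fragmented nuclei and pyknosed cells into mitotic or apoptotic. Tubulin, mitochondrial-mass and membrane-permeability phenotypes are given as per cents of cells with healthy nuclei.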
# [1] = 12 h, 1 µM, compound concentration 1 uM, replicate 1
# [2] = 12 h, 1 µM, compound concentration 1 uM, replicate 2
# [3] = 12 h, 10 µM, compound concentration 10 uM, replicate 1
# [4] = 12 h, 10 µM, compound concentration 10 uM, replicate 2
# [5] = 24 h, 1 µM, compound concentration 1 uM, replicate 1
# [6] = 24 h, 1 µM, compound concentration 1 uM, replicate 2
# [7] = 24 h, 10 µM, compound concentration 10 uM, replicate 1
# [8] = 24 h, 10 µM, compound concentration 10 uM, replicate 2
# [9] = 48 h, 1 µM, compound concentration 1 uM, replicate 1
# [10] = 48 h, 1 µM, compound concentration 1 uM, replicate 2
# [11] = 48 h, 10 µM, compound concentration 10 uM, replicate 1
# [12] = 48 h, 10 µM, compound concentration 10 uM, replicate 2
structure (smiles),measurement,setting,value
O=C1COc2nccc(-c3ccccc3F)c2CN1Cc1cc(C(F)(F)F)cc(C(F)(F)F)c1,Population Apoptotic (%),[1],38%
same,Population Fragmented Nuclei (%),[1],12%
same,Population Healthy Nuclei (%),[1],74%
same,Population Hoechst High Intensity Objects (%),[1],2%
same,Population Membrane Permeable-Phenotype (%),[1],1%
same,Population Mitochondria Different-Phenotype (%),[1],7%
same,Population Mitotic Cells (%),[1],61%
same,Population Normal (%),[1],97%
same,Population Pyknosed Nuclei (%),[1],13%
same,Population Tubulin-Different-Phenotype (%),[1],27%
same,Total Cell Count,[1],195
same,Population Apoptotic (%),[2],29%
same,Population Fragmented Nuclei (%),[2],17%
same,Population Healthy Nuclei (%),[2],62%
same,Population Hoechst High Intensity Objects (%),[2],0%
same,Population Mitochondria Different-Phenotype (%),[2],5%
same,Population Mitotic Cells (%),[2],70%
same,Population Normal (%),[2],99%
same,Population Pyknosed Nuclei (%),[2],20%
same,Population Tubulin-Different-Phenotype (%),[2],32%
same,Total Cell Count,[2],135
same,Population Apoptotic (%),[3],54%
same,Population Fragmented Nuclei (%),[3],15%
same,Population Healthy Nuclei (%),[3],69%
same,Population Hoechst High Intensity Objects (%),[3],5%
same,Population Membrane Permeable-Phenotype (%),[3],0%
same,Population Mitochondria Different-Phenotype (%),[3],10%
same,Population Mitotic Cells (%),[3],45%
same,Population Normal (%),[3],94%
same,Population Pyknosed Nuclei (%),[3],14%
same,Population Tubulin-Different-Phenotype (%),[3],66%
same,Total Cell Count,[3],161
same,Population Apoptotic (%),[4],37%
same,Population Fragmented Nuclei (%),[4],24%
same,Population Healthy Nuclei (%),[4],51%
same,Population Hoechst High Intensity Objects (%),[4],8%
same,Population Membrane Permeable-Phenotype (%),[4],4%
same,Population Mitochondria Different-Phenotype (%),[4],12%
same,Population Mitotic Cells (%),[4],62%
same,Population Normal (%),[4],91%
same,Population Pyknosed Nuclei (%),[4],23%
same,Population Tubulin-Different-Phenotype (%),[4],50%
same,Total Cell Count,[4],132
same,Population Apoptotic (%),[5],53%
same,Population Fragmented Nuclei (%),[5],11%
same,Population Healthy Nuclei (%),[5],74%
same,Population Hoechst High Intensity Objects (%),[5],3%
same,Population Membrane Permeable-Phenotype (%),[5],0%
same,Population Mitochondria Different-Phenotype (%),[5],6%
same,Population Mitotic Cells (%),[5],46%
same,Population Normal (%),[5],96%
same,Population Pyknosed Nuclei (%),[5],14%
same,Population Tubulin-Different-Phenotype (%),[5],23%
same,Total Cell Count,[5],203
same,Population Apoptotic (%),[6],34%
same,Population Fragmented Nuclei (%),[6],20%
same,Population Healthy Nuclei (%),[6],58%
same,Population Hoechst High Intensity Objects (%),[6],2%
same,Population Membrane Permeable-Phenotype (%),[6],2%
same,Population Mitochondria Different-Phenotype (%),[6],3%
same,Population Mitotic Cells (%),[6],65%
same,Population Normal (%),[6],97%
same,Population Pyknosed Nuclei (%),[6],20%
same,Population Tubulin-Different-Phenotype (%),[6],39%
same,Total Cell Count,[6],142
same,Population Apoptotic (%),[7],66%
same,Population Fragmented Nuclei (%),[7],18%
same,Population Healthy Nuclei (%),[7],71%
same,Population Hoechst High Intensity Objects (%),[7],3%
same,Population Membrane Permeable-Phenotype (%),[7],0%
same,Population Mitochondria Different-Phenotype (%),[7],11%
same,Population Mitotic Cells (%),[7],33%
same,Population Normal (%),[7],96%
same,Population Pyknosed Nuclei (%),[7],9%
same,Population Tubulin-Different-Phenotype (%),[7],57%
same,Total Cell Count,[7],162
same,Population Apoptotic (%),[8],55%
same,Population Fragmented Nuclei (%),[8],26%
same,Population Healthy Nuclei (%),[8],56%
same,Population Hoechst High Intensity Objects (%),[8],6%
same,Population Membrane Permeable-Phenotype (%),[8],7%
same,Population Mitochondria Different-Phenotype (%),[8],5%
same,Population Mitotic Cells (%),[8],45%
same,Population Normal (%),[8],93%
same,Population Pyknosed Nuclei (%),[8],16%
same,Population Tubulin-Different-Phenotype (%),[8],61%
same,Total Cell Count,[8],129
same,Population Apoptotic (%),[9],75%
same,Population Fragmented Nuclei (%),[9],16%
same,Population Healthy Nuclei (%),[9],75%
same,Population Hoechst High Intensity Objects (%),[9],5%
same,Population Membrane Permeable-Phenotype (%),[9],0%
same,Population Mitochondria Different-Phenotype (%),[9],4%
same,Population Mitotic Cells (%),[9],25%
same,Population Normal (%),[9],94%
same,Population Pyknosed Nuclei (%),[9],8%
same,Population Tubulin-Different-Phenotype (%),[9],28%
same,Total Cell Count,[9],210
same,Population Apoptotic (%),[10],31%
same,Population Fragmented Nuclei (%),[10],29%
same,Population Healthy Nuclei (%),[10],55%
same,Population Hoechst High Intensity Objects (%),[10],6%
same,Population Membrane Permeable-Phenotype (%),[10],1%
same,Population Mitochondria Different-Phenotype (%),[10],1%
same,Population Mitotic Cells (%),[10],68%
same,Population Normal (%),[10],93%
same,Population Pyknosed Nuclei (%),[10],14%
same,Population Tubulin-Different-Phenotype (%),[10],25%
same,Total Cell Count,[10],143
same,Population Apoptotic (%),[11],72%
same,Population Fragmented Nuclei (%),[11],20%
same,Population Healthy Nuclei (%),[11],72%
same,Population Hoechst High Intensity Objects (%),[11],2%
same,Population Membrane Permeable-Phenotype (%),[11],0%
same,Population Mitochondria Different-Phenotype (%),[11],14%
same,Population Mitotic Cells (%),[11],27%
same,Population Normal (%),[11],97%
same,Population Pyknosed Nuclei (%),[11],6%
same,Population Tubulin-Different-Phenotype (%),[11],62%
same,Total Cell Count,[11],172
same,Population Apoptotic (%),[12],60%
same,Population Fragmented Nuclei (%),[12],39%
same,Population Healthy Nuclei (%),[12],49%
same,Population Hoechst High Intensity Objects (%),[12],5%
same,Population Membrane Permeable-Phenotype (%),[12],1%
same,Population Mitochondria Different-Phenotype (%),[12],8%
same,Population Mitotic Cells (%),[12],40%
same,Population Normal (%),[12],94%
same,Population Pyknosed Nuclei (%),[12],11%
same,Population Tubulin-Different-Phenotype (%),[12],47%
same,Total Cell Count,[12],144

# Reference: ChEMBL document CHEMBL5058577, “EUbOPEN Chemogenomics Library 2 (Multiplex)” (2022)
